This is a sample that favours compounds with a hit; in the whole collection about 2.2% have one here.
T cruzi repl: T. cruzi replication inhibition; AID 1885; actives 1.4% (n = 300,000); T. cruzi beta-gal in NIH3T3, luminescence, 90 h; inhibition, % (no concentration beside the values);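 active = mean inhibition across valid replicates above about 55%, limit read from the data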;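 note: signal also drops with host cell toxicity which is not excluded here; higher percent means less beta-gal luminescence so fewer parasites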
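System – NIH/3T3 host cells with β-galactosidase reporter T. cruzi · Doses – single 50 nL compound addition per well in DMSO · Reagent – 5000 T. cruzi trypomastigotes/well · Medium – Low-serum DMEM with 2% FBS · Timing – ≥90 h infection period, 3 h prior cell attachment · Evaluation – parasite load inhibition, % · Technique – GalScreen luminescence, 60 min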
Efflux pump mplx: blocks antifungal efflux pumps in multiplex yeast assay | S. cerevisiae Candida pump triplex, Nile Red efflux | inhibition, % at 10 µM | actives 0.44% (n = 330,000) | AID 485275;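 active = plate passing quality check with inhibition over a set limit, or well fluorescence over plate mean plus 4 SD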;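 note: Nile Red retained in pooled yeast measured as flow cytometry median fluorescence; higher means more Nile Red kept so more efflux inhibition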
PolyA inhibitor: blocks polyadenylation in yeast reporter cells. S. cerevisiae SKY197-pL101 polyadenylation reporter, beta-gal luminescence; efflux-impaired pdr1/pdr3 knockout yeast; score 100 = 6 SD above DMSO. activity score, % at 12 µM. actives 0.02% (n = 300,000). AID 1875;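 active = lowest replicate activity score at least 50, where 100 means six control SD above control mean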;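 note: yeast exposed to compound for 9 h at 30 °C; higher score means more reporter readthrough which indicates perturbed polyadenylation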
AI-2 QS mod: modulates the Vibrio harveyi AI-2 quorum sensing system; Vibrio harveyi JMH597 AI-2 luminescence/OD600 ratio, 9 h; active compounds read low; strain lacks LuxN and CqsS sensors; 0 = neutral-control median; activity change, % at 7.5 µM; actives 0.4% (n = 300,000); AID 2094; in the data active = activity change below about -75%, passing the limit was not always enough;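 note: luminescence divided by OD600 gain over 9 h not by final OD600 alone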
HDAC3 inh: inhibitors of human histone deacetylase 3 | O15379 | recombinant HDAC3, fluorogenic peptide/trypsin coupled, fluorescence | inhibition, % at 8.3 µM | actives 0.15% (n = 320,000); in the data active = inhibition above about 26%, passing the limit was not always enough
Target sequence (O15379 whole entry, looked up): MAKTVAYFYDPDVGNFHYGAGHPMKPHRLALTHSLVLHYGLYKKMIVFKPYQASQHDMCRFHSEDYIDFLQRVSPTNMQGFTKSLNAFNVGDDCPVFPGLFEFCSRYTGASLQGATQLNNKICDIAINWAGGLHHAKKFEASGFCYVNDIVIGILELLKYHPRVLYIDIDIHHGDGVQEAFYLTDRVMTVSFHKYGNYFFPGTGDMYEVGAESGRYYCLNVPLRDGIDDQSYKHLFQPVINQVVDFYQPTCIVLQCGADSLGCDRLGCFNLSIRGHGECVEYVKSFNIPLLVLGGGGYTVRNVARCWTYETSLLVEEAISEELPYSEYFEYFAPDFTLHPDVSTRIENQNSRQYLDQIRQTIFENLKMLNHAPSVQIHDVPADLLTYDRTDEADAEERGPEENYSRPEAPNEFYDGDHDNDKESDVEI
Hits are given with their value; – = inactive; ? = inconclusive; · = not tested or not shown.

SMILES	T cruzi repl	Efflux pump mplx	PolyA inhibitor	AI-2 QS mod	HDAC3 inh
S=C(Sc1ccc(Cl)cc1)Sc1ccc(Cl)cc1	62.9	–	–	–	·
O=C1c2cnc3nc(SCc4ccccc4)nn3c2CC2c3ccccc3CCN12 (configuration not stated)	–	–	114	–	–
C=CCN(c1ccccc1)S(=O)(=O)c1cccc(C(=O)NCC2CCCO2)c1 (configuration not stated)	–	–	–	–	–
COc1ccccc1NC(=O)CN1C(=O)NC2(CCCc3ccccc32)C1=O (configuration not stated)	·	–	·	·	·
CCCCN(CC)CCNC(=O)c1cn(-c2ccc(Cl)cc2)c(=O)c2ccccc12	68	–	–	–	?
O=C(c1ccc([N+](=O)[O-])s1)N1CCc2ccccc21	–	–	–	–	–
CCCCn1nc(C(=O)Nc2nc3c(s2)CCCC3)c2ccccc2c1=O	56	–	–	–	–
Cc1ccc2c(c1)sc(-c1ccc(N(C)C)cc1)[n+]2C	62	–	–	–	–
O=C(O)c1ccc(C(=O)Nc2ccc(F)cc2)cc1	·	–	·	·	–
O=C(CCC1CCCN(Cc2ccc3c(c2)CCO3)C1)NCc1ccc(F)c(F)c1 (configuration not stated)	63.4	–	–	–	–
Cn1c(=O)[nH]c(=O)c2c1nc(SCC(=O)O)n2CCc1ccccc1	–	–	–	–	37
CC(C)N(Cc1ccccc1)C(=O)CN1c2cccc3cccc(c23)S1(=O)=O	·	–	·	·	–
CCN(CC)CCN(C(=O)CCOc1ccccc1)c1nc2c(F)cc(F)cc2s1	56.1	–	–	–	–
CCc1sc(C(=O)Nc2ncccc2C)cc1C	–	–	–	–	–
COc1cccc(-n2c(CN3CCN(c4ccc(C)cc4)C(C)C3)nc3ccc([N+](=O)[O-])cc3c2=O)c1 (configuration not stated)	–	–	–	–	–
Cc1cccc(N2CCN(S(=O)(=O)c3cc(-c4cc(C)no4)ccc3C)CC2C)c1 (configuration not stated)	–	–	–	–	–
Cc1ccccc1C(=O)OC1CCN(C)CC1	59	–	–	–	–
CCN1CCN(c2ccc(S(=O)(=O)N3CCOCC3)cc2NC(=O)c2ccc(Cl)s2)CC1	69	–	–	–	–
O=S(=O)(c1cccs1)N1CCN(CC(O)COC2CCCc3ccccc32)CC1 (configuration not stated)	–	–	–	–	–
Clc1ccc2c(N/N=C/c3ccccc3Br)ccnc2c1	55	–	–	–	–
O=[N+]([O-])c1ccc(/C=N/Nc2ccnc3cc(Cl)ccc23)o1	–	–	–	-185	–
O=C(Nc1ccc(Nc2ccccc2)cc1)c1ccc(F)cc1	–	–	–	-88.0	–
O=C(Nc1ccc(Cc2ccncc2)cc1)c1ccco1	–	–	?	-81.9	?
O=C(NCCc1ccccc1)C1CCC(CNS(=O)(=O)c2cccs2)CC1 (configuration not stated)	–	–	–	–	–
O=[N+]([O-])c1cc([N+](=O)[O-])c2n[nH]c(-c3ccccc3)c2c1	71	–	–	–	–
SMILES	T cruzi repl	Efflux pump mplx	PolyA inhibitor	AI-2 QS mod	HDAC3 inh
CCCCN(CC)CCNC(=O)c1cc2c(=O)n(C)c3ccccc3c2s1	61	–	–	–	–
Cc1ccc(C(=O)COC(=O)c2cccc(NC(=O)c3ccc([N+](=O)[O-])cc3[N+](=O)[O-])c2)cc1	70.6	–	–	–	–
CS(=O)(=O)c1ccccc1-c1nnc(NC(=O)C2=COCCO2)o1	–	–	–	–	·
CC(=O)N1CCN(C(=O)CCc2nc3ccccc3c(=O)[nH]2)CC1	–	–	–	–	–
Cc1ccc(SC(CC(=O)c2ccc(C)cc2)C(=O)O)cc1 (configuration not stated)	–	–	–	–	–
CCN(CC)c1ccc(C(=O)O)cc1	–	–	–	–	–
Cc1cc(C)c2nc(NNC(=O)c3ccc(S(=O)(=O)N4CCc5ccccc5C4)cc3)sc2c1	59.0	–	–	–	–
